Assay results published in ChEMBL document CHEMBL4011632, “Design, Synthesis, and Evaluation of Thiazolidine-2,4-dione Derivatives as a Novel Class of Glutaminase Inhibitors” (J Med Chem, 2017).
The source made the active and inactive calls. No cut-off for these calls is given here.

Legend:
[1] = target: T1, Glutaminase liver isoform, mitochondrial (Homo sapiens, UniProt Q9UI32); assay: Inhibition of recombinant human His-tagged GAB (P56 to V602 residues) expressed in Escherichia coli C41(DE3)pLysS using glutamine as substrate preincubated for 10 mins followed by substrate addition measured after 60 mins by glutamate dehydrogenase coupled enzyme assay
T1 sequence (Q9UI32 whole entry): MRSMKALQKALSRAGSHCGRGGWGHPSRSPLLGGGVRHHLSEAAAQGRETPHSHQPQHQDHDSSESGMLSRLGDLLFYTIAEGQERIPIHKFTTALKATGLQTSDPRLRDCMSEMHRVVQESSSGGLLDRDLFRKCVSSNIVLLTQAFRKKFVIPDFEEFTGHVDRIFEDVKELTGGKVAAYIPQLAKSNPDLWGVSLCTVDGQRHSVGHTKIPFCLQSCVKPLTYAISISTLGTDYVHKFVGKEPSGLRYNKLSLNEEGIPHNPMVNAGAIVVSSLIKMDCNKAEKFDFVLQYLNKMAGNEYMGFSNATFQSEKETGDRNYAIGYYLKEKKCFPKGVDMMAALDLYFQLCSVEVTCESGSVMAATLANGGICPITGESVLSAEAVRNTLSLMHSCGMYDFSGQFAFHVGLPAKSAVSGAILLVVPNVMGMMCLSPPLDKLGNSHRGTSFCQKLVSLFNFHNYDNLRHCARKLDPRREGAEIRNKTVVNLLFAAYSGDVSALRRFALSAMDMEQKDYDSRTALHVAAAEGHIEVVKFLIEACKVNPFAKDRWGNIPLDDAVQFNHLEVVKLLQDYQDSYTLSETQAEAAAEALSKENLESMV

[2] = species: Homo sapiens; assay: Selectivity index, ratio of IC50 for recombinant human His-tagged GAB (P56-V602 residues) expressed in Escherichia coli C41(DE3)pLysS to IC50 for recombinant human His-tagged KGA (L123 to L669 residues) expressed in Escherichia coli BL21(DE3)pLysS
[3] = target: T2, Glutaminase kidney isoform, mitochondrial (Homo sapiens, UniProt O94925); assay: Inhibition of recombinant human His-tagged KGA (L123 to L669 residues) expressed in Escherichia coli BL21(DE3)pLysS using glutamine substrate preincubated for 10 mins followed by substrate addition measured after 60 mins by glutamate dehydrogenase coupled enzyme assay
T2 sequence (O94925 whole entry): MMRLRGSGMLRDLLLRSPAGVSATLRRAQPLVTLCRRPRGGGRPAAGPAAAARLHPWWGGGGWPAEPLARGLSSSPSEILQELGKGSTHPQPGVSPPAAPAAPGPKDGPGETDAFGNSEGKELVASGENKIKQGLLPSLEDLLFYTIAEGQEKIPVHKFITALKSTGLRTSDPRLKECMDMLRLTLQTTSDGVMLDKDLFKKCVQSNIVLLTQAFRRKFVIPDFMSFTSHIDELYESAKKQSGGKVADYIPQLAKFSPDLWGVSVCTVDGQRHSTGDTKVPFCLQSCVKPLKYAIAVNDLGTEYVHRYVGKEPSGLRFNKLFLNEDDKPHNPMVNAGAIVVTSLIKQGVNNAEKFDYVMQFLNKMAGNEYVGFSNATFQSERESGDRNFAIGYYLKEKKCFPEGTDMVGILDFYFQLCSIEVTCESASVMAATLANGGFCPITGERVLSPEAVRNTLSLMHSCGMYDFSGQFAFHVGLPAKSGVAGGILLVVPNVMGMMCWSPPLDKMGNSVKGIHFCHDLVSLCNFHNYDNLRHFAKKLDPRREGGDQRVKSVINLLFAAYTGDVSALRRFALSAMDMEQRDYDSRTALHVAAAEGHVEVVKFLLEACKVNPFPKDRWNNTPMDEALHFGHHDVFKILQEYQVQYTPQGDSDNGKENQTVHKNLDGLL

[4] = target: T2, Glutaminase kidney isoform, mitochondrial; assay: Inhibition of recombinant human MCF7 cells derived His-tagged GAC (L123 to S598 residues) expressed in Escherichia coli C41(DE3)pLysS using glutamine as substrate preincubated for 10 mins followed by substrate addition measured after 60 mins by glutamate dehydrogenase coupled enzyme assay
Procedure, shortened: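 Human GAC cloned from MCF7 cDNA into pET28a(+) as a His-tagged construct. Expressed in E. coli C41(DE3)pLysS in Terrific Broth with kanamycin, induced with 1 mM IPTG for 6 h at 25 °C. Purified on Ni2+ resin with 500 mM imidazole elution and exchanged into 50 mM NaH2PO4, 50 mM Tris-HCl pH 8.0, 2 mM DTT, 50% glycerol. Activity measured by two-step glutaminase assay.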

[5] = system: ASPC1; assay: Anticlonogenic activity against human Aspc-1 cells at 10 uM after 21 days by crystal violet staining based assay relative to control; assay type: functional; details: ASPC1, 504 h
Procedure, shortened: (§1)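 Anchorage-dependent colony formation: AsPC-1 cells seeded at 1000 cells/well in six-well plates and treated with compound. Colony formation is expressed as percent of vehicle treatment. Mean ± SD from at least three independent experiments, each in duplicate.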

[6] = system: MDA-MB-231; assay: Growth inhibition of human MDA-MB-231 cells after 72 hrs by MTS assay; assay type: functional, cell-based; details: MDA-MB-231, 72 h
Procedure, shortened: (§2)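 Growth inhibition by MTS viability read-out. Cells seeded in 96-well plates at 4000/well (AsPC-1) or 8500/well (MDA-MB-231). Mean ± SD from at least three independent experiments, each in duplicate.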

[7] = system: ASPC1; assay: Growth inhibition of human Aspc-1 cells after 72 hrs by MTS assay; assay type: functional, cell-based; details: ASPC1, 72 h; procedure, shortened: as §2
[8] = system: ASPC1; assay: Anticlonogenic activity against human Aspc-1 cells at 2 uM after 21 days by crystal violet staining based assay relative to control; assay type: functional; details: ASPC1, 504 h; procedure, shortened: as §1
[9] = species: Homo sapiens; assay: Selectivity ratio of IC50 for recombinant human His-tagged KGA K507A mutant expressed in Escherichia coli BL21(DE3)pLysS to IC50 for human His-tagged KGA (L123 to L669 residues) expressed in Escherichia coli BL21(DE3)pLysS
[10] = species: Homo sapiens; assay: Selectivity ratio of IC50 for recombinant human His-tagged KGA S384A mutant expressed in Escherichia coli BL21(DE3)pLysS to IC50 for human His-tagged KGA (L123 to L669 residues) expressed in Escherichia coli BL21(DE3)pLysS
[11] = target: Glutaminase 1/2 (Homo sapiens) (UniProt O94925+Q9UI32); details: 3.13 to 100 uM
[12] = Inhibition of recombinant human His-tagged KGA R387L mutant expressed in Escherichia coli BL21(DE3)pLysS using glutamine substrate preincubated for 10 mins followed by substrate addition measured after 60 mins
[13] = species: Homo sapiens; assay: Selectivity ratio of IC50 for recombinant human His-tagged KGA R387L mutant expressed in Escherichia coli BL21(DE3)pLysS to IC50 for human His-tagged KGA (L123 to L669 residues) expressed in Escherichia coli BL21(DE3)pLysS
[14] = Inhibition of recombinant human His-tagged KGA K507A mutant expressed in Escherichia coli BL21(DE3)pLysS using glutamine substrate preincubated for 10 mins followed by substrate addition measured after 60 mins
[15] = species: Homo sapiens; assay: Selectivity ratio of IC50 for recombinant human His-tagged KGA R387A mutant expressed in Escherichia coli BL21(DE3)pLysS to IC50 for human His-tagged KGA (L123 to L669 residues) expressed in Escherichia coli BL21(DE3)pLysS
[16] = Inhibition of recombinant human His-tagged KGA S384A mutant expressed in Escherichia coli BL21(DE3)pLysS using glutamine substrate preincubated for 10 mins followed by substrate addition measured after 60 mins
[17] = target: T3, Glutaminase liver isoform, mitochondrial (Homo sapiens) (UniProt Q9UI32); assay: Inhibition of human GLS2 in GLS1 deficient human Aspc-1 cells assessed as decrease in cellular glutamate production at 3.13 to 100 uM after 4 hrs by amplex red glutamic acid assay
T3 sequence (whole entry): T1 sequence (Q9UI32 whole entry)
Procedure, shortened: (§3)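 GLS-knockout AsPC-1 cells made with GLS-KO ZFN mRNA, single-cell cloned, and grown in glutamine-free RPMI 1640 with 10% FBS. Cells seeded at 30 000/well and grown 24 h at 37 °C. Treated 4 h with 1% DMSO vehicle or 3.13−100 μM inhibitor, washed with PBS, and lysed in NP-40 buffer (4 °C, 20 min). Lysate glutamate measured by Amplex Red. Three independent experiments in duplicate.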

[18] = target: T3, Glutaminase liver isoform, mitochondrial (Homo sapiens); assay: Inhibition of human GLS2 in GLS1 deficient human Aspc-1 cells assessed as decrease in cellular glutamate production after 4 hrs by amplex red glutamic acid assay; procedure, shortened: as §3
[19] = Inhibition of recombinant human His-tagged KGA R387A mutant expressed in Escherichia coli BL21(DE3)pLysS using glutamine substrate preincubated for 10 mins followed by substrate addition measured after 60 mins

| Compound | IC50 [1] | Ratio IC50 [2] | IC50 [3] | IC50 [4] | inhibition at 10 µM [5] | IC50 [6] | IC50 [7] | inhibition at 2 µM [8] | Ratio IC50 [9] | Ratio IC50 [10] | inhibition [11] | IC50 [12] | Ratio IC50 [13] | IC50 [14] | Ratio IC50 [15] | IC50 [16] | inhibition [17] | inhibition [18] | IC50 [19] |
| --- | --- | --- | --- | --- | --- | --- | --- | --- | --- | --- | --- | --- | --- | --- | --- | --- | --- | --- | --- |
| CCc1cc(-c2ccc(-n3c(C)cc(/C=C4\SC(=O)NC4=O)c3C)cc2OC)ccc1/C=C1\SC(=O)NC1=O | 1190 nM | 18 | 66 nM | 177 nM |  |  |  |  |  |  |  |  |  |  |  |  |  |  |  |
| COc1cc(-n2c(-c3cccs3)cc(/C=C3\SC(=O)NC3=O)c2-c2cccs2)ccc1-c1ccc(/C=C2\SC(=O)NC2=O)cc1 | 269 nM | 7.7 | 35 nM | 53 nM | 95% | 10600 nM | 11900 nM | 89% |  |  |  |  |  |  |  |  |  |  |  |
| CCc1cc(-c2ccc(-n3c(-c4ccccc4)cc(/C=C4\SC(=O)NC4=O)c3-c3ccccc3)cc2)ccc1/C=C1\SC(=O)NC1=O | 1240 nM | 22 | 56 nM | 217 nM | 91% | 8200 nM | 8800 nM | 51% |  |  |  |  |  |  |  |  |  |  |  |
| O=C1NC(=O)/C(=C/c2cc(-c3cccs3)n(-c3ccc(Br)cc3)c2-c2cccs2)S1 | 3780 nM | 5 | 754 nM | 1270 nM |  |  |  |  |  |  |  |  |  |  |  |  |  |  |  |
| COc1cc(-n2c(C)cc(/C=C3\SC(=O)NC3=O)c2C)ccc1-c1ccc(/C=C2\SC(=O)NC2=O)cc1 | 2140 nM | 8.8 | 243 nM | 355 nM |  |  |  |  |  |  |  |  |  |  |  |  |  |  |  |
| COc1cc(-n2c(-c3ccccc3)cc(/C=C3\SC(=O)NC3=O)c2-c2ccccc2)ccc1-c1ccc(/C=C2\SC(=O)NC2=O)cc1 | 787 nM | 16 | 48 nM | 148 nM | 95% | 8900 nM | 12000 nM | 90% |  |  |  |  |  |  |  |  |  |  |  |
| O=C1NC(=O)/C(=C/c2ccc(-c3ccc(-n4c(-c5ccccc5)cc(/C=C5\SC(=O)NC5=O)c4-c4ccccc4)cc3)cc2)S1 | 261 nM | 5.8 | 45 nM | 151 nM | 94% | 13400 nM | 10000 nM | 79% | 4.2 | 1.7 | Active | 603 nM | 13.4 | 187 nM | 197 | 78 nM | Active | Dose-dependent effect | 8880 nM |
| Cc1cc(/C=C2\SC(=O)NC2=O)c(C)n1-c1ccc(-c2ccc(/C=C3\SC(=O)NC3=O)cc2)c(O)c1 | 5720 nM | 23 | 247 nM | 760 nM |  |  |  |  |  |  |  |  |  |  |  |  |  |  |  |
| CCc1cc(-c2ccc(-n3c(C)cc(/C=C4\SC(=O)NC4=O)c3C)cc2C#N)ccc1/C=C1\SC(=O)NC1=O | 1190 nM | 20 | 59 nM | 92 nM |  |  |  |  |  |  |  |  |  |  |  |  |  |  |  |
| Cc1cc(/C=C2\SC(=O)NC2=O)c(C)n1-c1ccc(Br)cc1 | > 100000 nM | > 32 | 3100 nM | 5370 nM |  |  |  |  |  |  |  |  |  |  |  |  |  |  |  |
| O=C1NC(=O)/C(=C/c2cc(-c3ccccc3)n(-c3ccc(Br)cc3)c2-c2ccccc2)S1 | 11800 nM | 2.4 | 4900 nM | 8760 nM |  |  |  |  |  |  |  |  |  |  |  |  |  |  |  |
| CCc1cc(-c2ccc(-n3c(-c4cccs4)cc(/C=C4\SC(=O)NC4=O)c3-c3cccs3)cc2)ccc1/C=C1\SC(=O)NC1=O | 1720 nM | 32 | 54 nM | 391 nM | 89% | 26300 nM | 24800 nM | 44% |  |  |  |  |  |  |  |  |  |  |  |
| CCc1cc(-c2ccc(-n3c(C)cc(/C=C4\SC(=O)NC4=O)c3C)cc2)ccc1/C=C1\SC(=O)NC1=O | 1030 nM | 26 | 39 nM | 87 nM | 59% | 15300 nM | 12500 nM | 28% |  |  |  |  |  |  |  |  |  |  |  |
